In PMC4203516 (Autophagy, 2014):
Where “and” joins values, the source holds several entries; their conditions need not be identical. Equal entries are not always repeated. Entries after “also recorded” stand apart in the source; their conditions may differ.

Columns and labels:
[1] = system: cutaneous melanoma metastases; experiment: Autophagic vacuole accumulation in serial tumor biopsies by electron microscopy; type: in vivo, human; settings: after 4 h of treatment with TEM, one melanoma patient
How it was run: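 Cutaneous melanoma metastases sampled serially by punch biopsy from patients on IV temsirolimus 25 mg weekly plus oral HCQ 1200 mg/d. Tumour was dissected on ice and fixed immediately in EM fixative (2% glutaraldehyde, as used for PBMC) before electron microscopy for autophagic vacuoles.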

[2] = system: autophagic vacuoles in peripheral blood mononuclear cells (PBMC); experiment: Autophagic vacuole; type: in vivo, human; settings: 1 wk, 24 h or 4 h after first TEM infusion, data pooled
advanced melanoma [3] = settings: temsirolimus alone, of 33 patients; cited from earlier work
advanced melanoma [4] = experiment: RECIST 1.0 response and progression-free survival, melanoma patients; type: in vivo, human
How it was run: (§1)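 Patients received IV temsirolimus 25 mg weekly, with a 1-wk single-agent run-in, then daily oral HCQ, treated until progression. Patients were evaluable for response after completing ≥2 wk of concurrent HCQ and temsirolimus. Progression was defined as >20% increase in measurable disease or appearance of a new lesion. Non-evaluable patients were replaced.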

[5] = Phase I dose escalation: adverse events and dose-limiting toxicities; type: in vivo, human
How it was run: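 Open-label, single-institution 3 + 3 escalation. IV temsirolimus 25 mg weekly was infused over 30 min after IV diphenhydramine 25–50 mg premedication. A 1-wk temsirolimus-alone run-in preceded daily oral HCQ (200, 400, 800, 1200 mg), split ≥6 h apart above 200 mg. Cycles lasted 4 wk. The DLT window was the first 6 wk, later 5 wk. Toxicity-evaluable patients took ≥1 HCQ dose. Blood counts were weekly, then every 2 wk.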

[6] = HCQ whole blood population pharmacokinetics; type: in vivo, human
advanced solid tumors = experiment: RECIST 1.0 response, phase I dose escalation; type: in vivo, human
How it was run: as §1

[7] = Melanoma patients, HCQ dose cohort 200–800 + TEM, N=6
[8] = Melanoma patients, HCQ dose cohort 1200 + TEM, N=13
[9] = melanoma expansion, of 12 patients, HCQ 1200 mg/d + TEM
[10] = Total, all HCQ doses + TEM 25 mg weekly, N=39
[11] = daily HCQ 200 mg + TEM 25 mg weekly, N=11
[12] = daily HCQ 400 mg + TEM 25 mg weekly, N=3
[13] = daily HCQ 800 mg + TEM 25 mg weekly, N=9
[14] = daily HCQ 1200 mg + TEM 25 mg weekly, N=16
[15] = population PK, 1000 bootstrap runs
[16] = population PK, whole blood, 34 patients, oral HCQ
[17] = Phase I dose escalation, HCQ dose cohort 200 + TEM, N=6 evaluable
[18] = Phase I dose escalation, HCQ dose cohort 400 + TEM, N=3
[19] = Phase I dose escalation, HCQ dose cohort 800 + TEM, N=9
[20] = Phase I dose escalation, HCQ dose cohort 1200 + TEM, N=3
[21] = Phase I dose escalation, Total, N=21 evaluable
[22] = dose escalation, of 19 patients

CO[C@H]1C[C@@H]2CC[C@@H](C)[C@@](O)(O2)C(=O)C(=O)N2CCCC[C@H]2C(=O)O[C@H]([C@H](C)C[C@@H]2CC[C@@H](OC(=O)C(C)(CO)CO)[C@H](OC)C2)CC(=O)[C@H](C)/C=C(\C)[C@@H](O)[C@@H](OC)C(=O)[C@H](C)C[C@H](C)/C=C/C=C/C=C/1C [TEM, temsirolimus]
AV in tumor tissue compared with baseline [1]: no accumulation of AV
AV/cell in PBMC after TEM treatment alone [2]: no significant increase in AV
Patients with partial response (advanced melanoma [3]): 1
Patients with stable disease (advanced melanoma [3]): 0

CCN(CCO)CCCC(C)Nc1ccnc2cc(Cl)ccc12 (stereo not drawn) [HCQ, hydroxychloroquine]
PD (progressive disease), patients (advanced melanoma [4]; [7]): 1
PR (partial response), patients (advanced melanoma [4]; [7]): 0
PD (progressive disease), patients (advanced melanoma [4]; [8]): 4
PR (partial response), patients (advanced melanoma [4]; [8]): 0
PD (progressive disease), % (advanced melanoma [4]; Melanoma patients, Total, N=19): 26%
PD (progressive disease), patients (advanced melanoma [4]; Melanoma patients, Total, N=19): 5
PR (partial response), patients (advanced melanoma [4]; Melanoma patients, Total, N=19): 0
Median progression-free survival (advanced melanoma [4]; evaluable melanoma patients, HCQ 1200 mg/d + TEM, 95%CI 2–6 mo): 3.5 mo
Patients with some degree of tumor shrinkage (waterfall plot) (advanced melanoma [4]; [9]): 6
Patients with some degree of tumor shrinkage, % (advanced melanoma [4]; [9]): 50%
Anal fissure G1–2, % [5, 10]: 5%
Anal fissure G1–2, patients [5, 10]: 2
Anemia G1–2, patients [5, 10]: 4
Anemia G3–4, patients [5, 10]: 4
Anorexia G1–2, % [5, 10]: 41%
Anorexia G1–2, patients [5, 10]: 16
Anorexia G3–4, % [5, 10]: 8%
Anorexia G3–4, patients [5, 10]: 3
Constipation G1–2, % [5, 10]: 13%
Constipation G1–2, patients [5, 10]: 5
Diarrhea G1–2, patients [5, 10]: 7
Dizziness G1–2, % [5, 10]: 5%
Dizziness G1–2, patients [5, 10]: 2
Dysguesia G1–2, patients [5, 10]: 2
Dysguesia G3–4, patients [5, 10]: 1
Elevated creatinine G1–2, patients [5, 10]: 2
Elevated creatinine G3–4, patients [5, 10]: 1
Fatigue G1–2, patients [5, 10]: 19
Fatigue G3–4, patients [5, 10]: 3
Lymphopenia G1–2, % [5, 10]: 31%
Lymphopenia G3–4, % [5, 10]: 3%
Lymphopenia G3–4, patients [5, 10]: 1
Nausea G1–2, patients [5, 10]: 13
Nausea G3–4, % [5, 10]: 15%
Nausea G3–4, patients [5, 10]: 6
Neutropenia G1–2, % [5, 10]: 3%
Neutropenia G1–2, patients [5, 10]: 1
Poor wound healing G1–2, patients [5, 10]: 2
Rash G1–2, patients [5, 10]: 15
Stomatitis G1–2, patients [5, 10]: 16
Thrombocytopenia G1–2, % [5, 10]: 21%
Thrombocytopenia G1–2, patients [5, 10]: 8
Thrombocytopenia G3–4, % [5, 10]: 3%
Thrombocytopenia G3–4, patients [5, 10]: 1
Vitiligo G1–2, % [5, 10]: 5%
Vitiligo G1–2, patients [5, 10]: 2
Weight loss G1–2, % [5, 10]: 18%
Weight loss G1–2, patients [5, 10]: 7
Anemia G1–2, % [5, 11]: 9%
Anemia G1–2, patients [5, 11]: 1
Anemia G3–4, % [5, 11]: 9%
Anemia G3–4, patients [5, 11]: 1
Anorexia G1–2, % [5, 11]: 36%
Anorexia G1–2, patients [5, 11]: 4
Diarrhea G1–2, patients [5, 11]: 3
Fatigue G1–2, patients [5, 11]: 5
Lymphopenia G1–2, % [5, 11]: 45%
Lymphopenia G1–2, patients [5, 11]: 5
Nausea G1–2, patients [5, 11]: 4
Nausea G3–4, patients [5, 11]: 1
Neutropenia G1–2, patients [5, 11]: 1
Rash G1–2, patients [5, 11]: 3
Stomatitis G1–2, patients [5, 11]: 4
Thrombocytopenia G1–2, % [5, 11]: 36%
Thrombocytopenia G1–2, patients [5, 11]: 4
Thrombocytopenia G3–4, % [5, 11]: 9%
Thrombocytopenia G3–4, patients [5, 11]: 1
Weight loss G1–2, % [5, 11]: 18%
Weight loss G1–2, patients [5, 11]: 2
Anemia G1–2, % [5, 12]: 33%
Anemia G1–2, patients [5, 12]: 1
Anemia G3–4, % [5, 12]: 33%
Anemia G3–4, patients [5, 12]: 1
Anorexia G1–2, % [5, 12]: 33%
Anorexia G1–2, patients [5, 12]: 1
Diarrhea G1–2, % [5, 12]: 33%
Diarrhea G1–2, patients [5, 12]: 1
Fatigue G1–2, % [5, 12]: 67%
Fatigue G1–2, patients [5, 12]: 2
Lymphopenia G1–2, % [5, 12]: 33%
Lymphopenia G1–2, patients [5, 12]: 1
Rash G1–2, patients [5, 12]: 1
Stomatitis G1–2, patients [5, 12]: 1
Weight loss G1–2, % [5, 12]: 67%
Weight loss G1–2, patients [5, 12]: 2
Anal fissure G1–2, % [5, 13]: 11%
Anal fissure G1–2, patients [5, 13]: 1
Anemia G1–2, % [5, 13]: 22%
Anemia G1–2, patients [5, 13]: 2
Anemia G3–4, patients [5, 13]: 1
Anorexia G1–2, % [5, 13]: 56%
Anorexia G1–2, patients [5, 13]: 5
Anorexia G3–4, % [5, 13]: 11%
Anorexia G3–4, patients [5, 13]: 1
Constipation G1–2, % [5, 13]: 11%
Constipation G1–2, patients [5, 13]: 1
Diarrhea G1–2, % [5, 13]: 11%
Diarrhea G1–2, patients [5, 13]: 1
Fatigue G1–2, patients [5, 13]: 2
Fatigue G3–4, patients [5, 13]: 2
Lymphopenia G1–2, % [5, 13]: 33%
Lymphopenia G1–2, patients [5, 13]: 3
Nausea G1–2, patients [5, 13]: 4
Nausea G3–4, patients [5, 13]: 1
Rash G1–2, patients [5, 13]: 2
Stomatitis G1–2, patients [5, 13]: 4
Thrombocytopenia G1–2, % [5, 13]: 22%
Thrombocytopenia G1–2, patients [5, 13]: 2
Weight loss G1–2, patients [5, 13]: 1
Anal fissure G1–2, % [5, 14]: 6%
Anal fissure G1–2, patients [5, 14]: 1
Anemia G3–4, % [5, 14]: 6%
Anemia G3–4, patients [5, 14]: 1
Anorexia G1–2, % [5, 14]: 38%
Anorexia G1–2, patients [5, 14]: 6
Anorexia G3–4, % [5, 14]: 13%
Anorexia G3–4, patients [5, 14]: 2
Constipation G1–2, patients [5, 14]: 4
Diarrhea G1–2, % [5, 14]: 13%
Diarrhea G1–2, patients [5, 14]: 2
Dizziness G1–2, % [5, 14]: 13%
Dizziness G1–2, patients [5, 14]: 2
Dysguesia G1–2, patients [5, 14]: 2
Dysguesia G3–4, patients [5, 14]: 1
Elevated creatinine G1–2, patients [5, 14]: 2
Elevated creatinine G3–4, patients [5, 14]: 1
Fatigue G1–2, patients [5, 14]: 10
Fatigue G3–4, patients [5, 14]: 1
Lymphopenia G1–2, % [5, 14]: 38%
Lymphopenia G1–2, patients [5, 14]: 6
Lymphopenia G3–4, % [5, 14]: 6%
Lymphopenia G3–4, patients [5, 14]: 1
Nausea G1–2, patients [5, 14]: 5
Nausea G3–4, % [5, 14]: 25%
Nausea G3–4, patients [5, 14]: 4
Poor wound healing G1–2, patients [5, 14]: 2
Rash G1–2, patients [5, 14]: 9
Stomatitis G1–2, patients [5, 14]: 7
Thrombocytopenia G1–2, % [5, 14]: 13%
Thrombocytopenia G1–2, patients [5, 14]: 2
Vitiligo G1–2, patients [5, 14]: 2
Weight loss G1–2, % [5, 14]: 13%
Weight loss G1–2, patients [5, 14]: 2
Grade 3 pulmonary tumor abscess ([5]; head and neck cancer patient with history of aspiration, cycle 3): One patient
Recommended phase II dose of HCQ ([5]; in combination with TEM 25 mg weekly): 600 mg twice daily
Maximum tolerated dose (MTD) of HCQ ([5]; in combination with TEM 25 mg weekly, up to 1200 mg/d): not reached; also recorded: not defined
Grade 4 cholangitis and sepsis during tumor regression ([5]; melanoma patient with large gall bladder metastases, cohort not stated): One patient
Vd/F ([6]; human, whole blood, po): 865 L
Cl/F, apparent oral clearance, bootstrap estimate [6, 15]: 15.953 L/h
Ka, absorption rate constant, bootstrap estimate [6, 15]: 0.758 h
Q, intercompartmental clearance, bootstrap estimate [6, 15]: 26.421 L/h
Tlag, absorption lag time, bootstrap estimate [6, 15]: 0.564 h
V2/F, apparent peripheral volume of distribution, bootstrap estimate [6, 15]: 3285.0246 L
V/F, apparent central volume of distribution, bootstrap estimate [6, 15]: 496.0499 L
Cl/F, apparent oral clearance, model estimate [6, 16]: 17.517 L/h
Ka, absorption rate constant, model estimate [6, 16]: 0.649 h
Q, intercompartmental clearance, model estimate [6, 16]: 26.067 L/h
Tlag, absorption lag time, model estimate [6, 16]: 0.399 h
V2/F, apparent peripheral volume of distribution, model estimate [6, 16]: 3236.73 L
Time to steady-state of HCQ blood concentrations, average ([6]; simulated from final PK model for individual patients): 350 h and 360 h
Blood HCQ AUC, Cmax, Cmin and Cavg relationship to dose ([6]; simulated steady-state, 200–1200 mg/d): proportional to daily HCQ dose
PD (progressive disease), patients (advanced solid tumors; [17]): 2
PR (partial response), patients (advanced solid tumors; [17]): 0
PD (progressive disease), patients (advanced solid tumors; [18]): 0
PR (partial response), patients (advanced solid tumors; [18]): 0
PD (progressive disease), patients (advanced solid tumors; [19]): 4
PR (partial response), patients (advanced solid tumors; [19]): 0
PD (progressive disease), patients (advanced solid tumors; [20]): 1
PR (partial response), patients (advanced solid tumors; [20]): 0
PD (progressive disease), % (advanced solid tumors; [21]): 33%
PD (progressive disease), patients (advanced solid tumors; [21]): 7
PR (partial response), % (advanced solid tumors; [21]): 0 (0%)
PR (partial response), patients (advanced solid tumors; [21]): 0 (0%)
Partial responses by RECIST 1.0, whole study (advanced solid tumors; all cohorts): No partial responses
Patients with some degree of tumor shrinkage (waterfall plot) (advanced solid tumors; [22]): 7
Patients with some degree of tumor shrinkage, % (advanced solid tumors; [22]): 37%
